Measured values reported in ChEMBL document CHEMBL1817563, “Novel aminopeptidase N (APN/CD13) inhibitors derived from chloramphenicol amine” (Bioorg Med Chem, 2011).

Assays:
[1] = Selectivity ratio of IC50 for MMP-2 to IC50 for pig kidney microsomal APN
[2] = target: 72 kDa type IV collagenase (Homo sapiens, UniProt P08253); assay: Inhibition of human MMP-2 after 30 mins by spectrophotometry
How it was run: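 MMP-2 was incubated with synthetic substrate and inhibitor in 50 mM sodium borate, pH 8.5, for 30 min at 37 °C. TNBS (0.03%, m/v) was then added for 20 min at room temperature. Absorbance was read at 450 nm. IC50 is the mean ± standard deviation of triplicate experiments.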

Aminopeptidase N [3] = target: T1, Aminopeptidase N (Sus scrofa, UniProt P15145); assay: Inhibition of pig kidney microsomal APN assessed as hydrolysis of L-Leu-p-nitroanilide after 1 hr by spectrophotometry
T1 sequence (P15145 whole entry): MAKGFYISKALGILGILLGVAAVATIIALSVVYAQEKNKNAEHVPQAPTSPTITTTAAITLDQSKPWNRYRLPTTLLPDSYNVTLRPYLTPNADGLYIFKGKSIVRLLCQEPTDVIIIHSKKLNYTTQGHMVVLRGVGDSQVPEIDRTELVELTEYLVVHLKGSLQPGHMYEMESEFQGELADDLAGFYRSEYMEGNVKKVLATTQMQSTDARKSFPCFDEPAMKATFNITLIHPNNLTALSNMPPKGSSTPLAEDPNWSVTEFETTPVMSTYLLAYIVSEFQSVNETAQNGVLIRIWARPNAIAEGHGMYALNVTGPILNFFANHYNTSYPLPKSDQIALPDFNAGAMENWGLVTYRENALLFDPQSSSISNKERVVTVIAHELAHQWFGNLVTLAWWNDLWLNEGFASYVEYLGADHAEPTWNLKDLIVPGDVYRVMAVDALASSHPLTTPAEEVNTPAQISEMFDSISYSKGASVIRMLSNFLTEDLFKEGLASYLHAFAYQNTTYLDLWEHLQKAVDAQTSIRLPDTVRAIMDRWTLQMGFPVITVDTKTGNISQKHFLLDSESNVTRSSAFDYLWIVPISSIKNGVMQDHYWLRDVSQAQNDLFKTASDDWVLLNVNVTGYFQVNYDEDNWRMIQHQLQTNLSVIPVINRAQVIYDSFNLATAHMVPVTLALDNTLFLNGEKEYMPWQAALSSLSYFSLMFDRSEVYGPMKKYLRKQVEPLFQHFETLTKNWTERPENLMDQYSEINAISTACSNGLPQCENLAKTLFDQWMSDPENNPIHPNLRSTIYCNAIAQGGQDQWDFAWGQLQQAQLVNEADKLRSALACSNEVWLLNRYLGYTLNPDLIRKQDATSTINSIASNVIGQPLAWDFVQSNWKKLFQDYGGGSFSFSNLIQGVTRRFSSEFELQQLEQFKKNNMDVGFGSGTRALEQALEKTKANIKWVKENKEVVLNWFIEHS
How it was run: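 Porcine kidney microsomal aminopeptidase in 50 mM PBS, pH 7.2, with L-Leu-p-nitroanilide as substrate. Incubated with a range of inhibitor concentrations at 37 °C. Triplicate experiments, reported as mean ± standard deviation.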

HL-60 = assay: Antiproliferative activity against human HL60 cells expressing high levels of APN after 48 hrs by MTT assay; format: functional, cell-based; details: HL-60, 48 h
How it was run: (§1)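 Cells kept in RPMI1640 plus 10% FBS at 37 °C, 5% CO2. Seeded 1×10^4/well and grown 4 h before inhibitors were added over a range of concentrations. After 48 h exposure, MTT (0.5 mg/mL) was added and the formazan dissolved in DMSO. Read-out was OD at 570 nm.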

Aminopeptidase N [4] = target: Aminopeptidase N (Homo sapiens, UniProt P15144); assay: Inhibition of APN in human HL60 cells assessed as hydrolysis of L-Leu-p-nitroanilide by spectrophotometry; format: cell-based, HL-60
How it was run: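 Intact HL-60 cells suspended in PBS (1×10^5/well) served as the enzyme source, with L-Leu-p-nitroanilide as substrate. Cells were incubated at 37 °C with a range of inhibitor concentrations. Values are means of three independent experiments.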

MDA-MB-231 = assay: Antiproliferative activity against human MDA-MB-231 cells expressing low levels of APN after 48 hrs by MTT assay; format: functional, cell-based; details: MDA-MB-231, 48 h; how it was run: as §1

Aminopeptidase N (Homo sapiens, UniProt P15144), sequence (P15144 whole entry): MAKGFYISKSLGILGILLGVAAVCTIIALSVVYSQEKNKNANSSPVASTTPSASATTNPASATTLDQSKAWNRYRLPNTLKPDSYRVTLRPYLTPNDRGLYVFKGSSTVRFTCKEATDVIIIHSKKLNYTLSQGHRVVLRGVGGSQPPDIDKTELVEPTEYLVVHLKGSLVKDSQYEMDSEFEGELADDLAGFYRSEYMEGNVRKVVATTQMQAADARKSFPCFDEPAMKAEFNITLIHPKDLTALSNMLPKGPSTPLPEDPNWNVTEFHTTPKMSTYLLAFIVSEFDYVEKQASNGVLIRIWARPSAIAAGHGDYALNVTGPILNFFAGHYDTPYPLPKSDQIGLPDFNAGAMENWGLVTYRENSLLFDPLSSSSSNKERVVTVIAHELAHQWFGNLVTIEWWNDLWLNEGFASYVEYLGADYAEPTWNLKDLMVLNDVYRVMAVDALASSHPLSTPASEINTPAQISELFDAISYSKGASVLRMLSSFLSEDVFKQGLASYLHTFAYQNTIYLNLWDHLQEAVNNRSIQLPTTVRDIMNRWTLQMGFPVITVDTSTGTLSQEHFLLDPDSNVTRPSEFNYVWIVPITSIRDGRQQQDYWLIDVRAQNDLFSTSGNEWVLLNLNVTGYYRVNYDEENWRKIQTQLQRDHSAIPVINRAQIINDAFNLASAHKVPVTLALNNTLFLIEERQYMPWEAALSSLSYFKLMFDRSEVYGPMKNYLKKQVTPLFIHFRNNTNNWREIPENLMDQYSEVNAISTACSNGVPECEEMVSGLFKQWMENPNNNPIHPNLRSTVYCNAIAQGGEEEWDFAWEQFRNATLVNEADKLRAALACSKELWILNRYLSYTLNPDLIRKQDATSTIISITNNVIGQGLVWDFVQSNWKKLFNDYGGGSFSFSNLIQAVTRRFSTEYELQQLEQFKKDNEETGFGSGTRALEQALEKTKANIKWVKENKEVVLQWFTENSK
72 kDa type IV collagenase, sequence (P08253 whole entry): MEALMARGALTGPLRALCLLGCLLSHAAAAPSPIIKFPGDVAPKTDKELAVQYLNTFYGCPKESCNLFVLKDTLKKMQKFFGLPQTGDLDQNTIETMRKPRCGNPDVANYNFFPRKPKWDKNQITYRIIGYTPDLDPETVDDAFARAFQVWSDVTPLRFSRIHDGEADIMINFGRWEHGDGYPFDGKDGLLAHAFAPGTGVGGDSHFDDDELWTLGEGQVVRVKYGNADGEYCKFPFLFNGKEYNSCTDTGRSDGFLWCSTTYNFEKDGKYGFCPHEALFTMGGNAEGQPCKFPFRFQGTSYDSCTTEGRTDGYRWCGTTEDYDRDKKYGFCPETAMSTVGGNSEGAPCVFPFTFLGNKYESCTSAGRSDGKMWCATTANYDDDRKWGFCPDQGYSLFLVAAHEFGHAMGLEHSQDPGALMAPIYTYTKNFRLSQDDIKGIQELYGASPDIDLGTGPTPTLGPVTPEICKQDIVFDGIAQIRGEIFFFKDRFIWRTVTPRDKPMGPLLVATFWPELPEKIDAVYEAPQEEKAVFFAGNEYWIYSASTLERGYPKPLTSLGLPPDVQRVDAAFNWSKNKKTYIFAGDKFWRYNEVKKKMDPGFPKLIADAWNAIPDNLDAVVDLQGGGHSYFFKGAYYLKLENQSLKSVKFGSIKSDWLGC

## CC(C)C[C@H](NC(=O)[C@H](N)Cc1ccccc1)C(=O)NC[C@H](N)[C@@H](O)c1ccc(I)cc1
[1]
  Ratio IC50: 0.5
[2]
  IC50: 52.7 µM
Aminopeptidase N [3]
  IC50: 105 µM

## CC(C)C[C@H](N)C(=O)N[C@H](Cc1ccccc1)C(=O)NC[C@H](N)[C@@H](O)c1ccc(I)cc1
[1]
  Ratio IC50: 7.7
[2]
  IC50: 86.6 µM
Aminopeptidase N [3]
  IC50: 11.3 µM

## N[C@H](Cc1ccccc1)C(=O)N[C@H](Cc1ccccc1)C(=O)NC[C@H](N)[C@@H](O)c1ccc(I)cc1
[1]
  Ratio IC50: < 0.1
[2]
  IC50: 107 µM
Aminopeptidase N [3]
  IC50: > 1000 µM

## NC[C@H](O)C(=O)N[C@H](Cc1ccccc1)C(=O)NC[C@H](N)[C@@H](O)c1ccc([N+](=O)[O-])cc1
[1]
  Ratio IC50: 6.3
[2]
  IC50: 40.6 µM
HL-60
  IC50: 2040 µM
Aminopeptidase N [3]
  IC50: 6.5 µM
Aminopeptidase N [4]
  IC50: 66.3 µM
MDA-MB-231
  IC50: 4130 µM

## N[C@@H](CS)C(=O)NC[C@H](N)[C@@H](O)c1ccc([N+](=O)[O-])cc1
[1]
  Ratio IC50: 12.7
[2]
  IC50: 152 µM
HL-60
  IC50: 2320 µM
Aminopeptidase N [3]
  IC50: 12.4 µM
Aminopeptidase N [4]
  IC50: 248 µM
MDA-MB-231
  IC50: 4220 µM

## N[C@H](Cc1ccccc1)C(=O)N[C@@H](CO)C(=O)NC[C@H](N)[C@@H](O)c1ccc([N+](=O)[O-])cc1
[1]
  Ratio IC50: 5
[2]
  IC50: 110 µM
Aminopeptidase N [3]
  IC50: 21.6 µM

## CC(C)C[C@H](NC(=O)[C@@H](O)[C@H](N)Cc1ccccc1)C(=O)O [UBENIMEX]
[2]
  IC50: 120 µM
MDA-MB-231
  IC50: 5080 µM

## N[C@@H](CNC(=O)[C@@H]1Cc2ccc(O)cc2CN1)[C@@H](O)c1ccc([N+](=O)[O-])cc1
[1]
  Ratio IC50: > 2.3
[2]
  IC50: > 1000 µM
Aminopeptidase N [3]
  IC50: 441 µM

## N[C@H](Cc1ccccc1)C(=O)NC[C@H](O)C(=O)NC[C@H](N)[C@@H](O)c1ccc([N+](=O)[O-])cc1
[1]
  Ratio IC50: 6.1
[2]
  IC50: 109 µM
HL-60
  IC50: 3150 µM
Aminopeptidase N [3]
  IC50: 17.6 µM
Aminopeptidase N [4]
  IC50: 616 µM
MDA-MB-231
  IC50: 7320 µM

## Nc1ccc([C@H](O)[C@@H](N)CNC(=O)[C@H](N)Cc2ccccc2)cc1
[1]
  Ratio IC50: 1.1
[2]
  IC50: 149 µM
Aminopeptidase N [3]
  IC50: 141 µM

## CC(C)C[C@H](NC(=O)[C@H](N)Cc1ccccc1)C(=O)NC[C@H](N)[C@@H](O)c1ccc([N+](=O)[O-])cc1
[1]
  Ratio IC50: 1.4
[2]
  IC50: 106 µM
Aminopeptidase N [3]
  IC50: 74.7 µM

## CC(C)C[C@H](N)C(=O)N[C@H](Cc1ccccc1)C(=O)NC[C@H](N)[C@@H](O)c1ccc([N+](=O)[O-])cc1
[1]
  Ratio IC50: 19.2
[2]
  IC50: 173 µM
HL-60
  IC50: 2150 µM
Aminopeptidase N [3]
  IC50: 9.4 µM
Aminopeptidase N [4]
  IC50: 290 µM
MDA-MB-231
  IC50: 1320 µM

## N[C@@H](Cc1ccc(O)cc1)C(=O)NC[C@H](N)[C@@H](O)c1ccc([N+](=O)[O-])cc1
[1]
  Ratio IC50: 1.6
[2]
  IC50: 61.3 µM
Aminopeptidase N [3]
  IC50: 39.2 µM

## CC(C)C[C@H](N)C(=O)N[C@H](Cc1ccccc1)C(=O)NC[C@H](N)[C@@H](O)c1ccc(N)cc1
[1]
  Ratio IC50: 22.3
[2]
  IC50: 134 µM
HL-60
  IC50: 1340 µM
Aminopeptidase N [3]
  IC50: 6.1 µM
Aminopeptidase N [4]
  IC50: 39.4 µM
MDA-MB-231
  IC50: 3650 µM

## NC[C@H](N)[C@@H](O)c1ccc([N+](=O)[O-])cc1
[1]
  Ratio IC50: > 1.1
[2]
  IC50: > 1000 µM
Aminopeptidase N [3]
  IC50: 894 µM

## NC[C@H](O)C(=O)NC[C@H](N)[C@@H](O)c1ccc([N+](=O)[O-])cc1
[2]
  IC50: 100 µM
Aminopeptidase N [3]
  IC50: 164 µM

## Nc1ccc([C@H](O)[C@@H](N)CNC(=O)[C@@H](Cc2ccccc2)NC(=O)[C@H](N)Cc2ccccc2)cc1
[1]
  Ratio IC50: 1.3
[2]
  IC50: 40.4 µM
Aminopeptidase N [3]
  IC50: 30.6 µM

## CC(C)C[C@H](N)C(=O)NC[C@H](N)[C@@H](O)c1ccc(N)cc1
[1]
  Ratio IC50: 1.9
[2]
  IC50: 119 µM
Aminopeptidase N [3]
  IC50: 63.2 µM

## Nc1ccc([C@H](O)[C@@H](N)CNC(=O)[C@@H](N)Cc2ccc(O)cc2)cc1
[1]
  Ratio IC50: 1
[2]
  IC50: 111 µM
Aminopeptidase N [3]
  IC50: 114 µM

## NCCCC[C@H](N)C(=O)NC[C@H](N)[C@@H](O)c1ccc([N+](=O)[O-])cc1
[1]
  Ratio IC50: 1.7
[2]
  IC50: 84.3 µM
Aminopeptidase N [3]
  IC50: 50.1 µM

## CC(C)C[C@H](NC(=O)[C@@H](O)CN)C(=O)NC[C@H](N)[C@@H](O)c1ccc([N+](=O)[O-])cc1
[1]
  Ratio IC50: 4.2
[2]
  IC50: 83.9 µM
Aminopeptidase N [3]
  IC50: 19.6 µM

## N[C@H](Cc1ccccc1)C(=O)N[C@H](Cc1ccccc1)C(=O)NC[C@H](N)[C@@H](O)c1ccc([N+](=O)[O-])cc1
[1]
  Ratio IC50: 0.3
[2]
  IC50: 44.1 µM
Aminopeptidase N [3]
  IC50: 134 µM

## CC(C)C[C@H](NC(=O)[C@H](N)Cc1ccccc1)C(=O)NC[C@H](N)[C@@H](O)c1ccc(N)cc1
[1]
  Ratio IC50: 3
[2]
  IC50: 94 µM
Aminopeptidase N [3]
  IC50: 31.6 µM

## N[C@H](Cc1ccccc1)C(=O)NC[C@H](N)[C@@H](O)c1ccc([N+](=O)[O-])cc1
[1]
  Ratio IC50: 1.6
[2]
  IC50: 67.4 µM
Aminopeptidase N [3]
  IC50: 42.2 µM

## CC(C)C[C@H](N)C(=O)NC[C@H](N)[C@@H](O)c1ccc([N+](=O)[O-])cc1
[1]
  Ratio IC50: 1.8
[2]
  IC50: 143 µM
Aminopeptidase N [3]
  IC50: 80.6 µM

## N[C@@H](CO)C(=O)NC[C@H](N)[C@@H](O)c1ccc([N+](=O)[O-])cc1
[1]
  Ratio IC50: 0.8
[2]
  IC50: 331 µM
Aminopeptidase N [3]
  IC50: 423 µM

## N[C@@H](Cc1ccc(O)cc1)C(=O)NC[C@H](N)[C@@H](O)c1ccc(I)cc1
[1]
  Ratio IC50: 2
[2]
  IC50: 42.2 µM
Aminopeptidase N [3]
  IC50: 21.6 µM

## CC(C)C[C@H](N)C(=O)NC[C@H](N)[C@@H](O)c1ccc(I)cc1
[1]
  Ratio IC50: 3.9
[2]
  IC50: 120 µM
Aminopeptidase N [3]
  IC50: 30.6 µM

## NCCCC[C@H](N)C(=O)NC[C@H](N)[C@@H](O)c1ccc(N)cc1
[1]
  Ratio IC50: 1.2
[2]
  IC50: 157 µM
Aminopeptidase N [3]
  IC50: 136 µM
